Measurements taken from ChEMBL document CHEMBL4387755 (Bioorg Med Chem, 2019).
pEC50: −log10 of the molar value.

Assays:
Assay type in all cases: functional, cell-based
[1] = molecular target: T1, Melatonin receptor type 1A (Homo sapiens, UniProt P48039); assay: Agonist activity at MT1 receptor (unknown origin) expressed in HEK293 cells at 0.5 mM by Fluo-8 dye-based calcium assay relative to control
Outline: (§1)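 HEK293 cells grown at 37 °C, 5% CO2 in DMEM with 10% FBS and G418 (400 μg/mL). Seeded at 4 × 10⁴/well on Matrigel-coated plates and grown 24 h. Loaded with Fluo-8 calcium dye for 1 h. Compounds were dissolved in DMSO and diluted in HBSS, then added automatically. Fluorescence was read at room temperature (ex 485 nm, em 525 nm, cut-off 515 nm). Agonistic rate was measured at 0.5 mM.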

[2] = molecular target: T2, Melatonin receptor type 1B (Homo sapiens) (UniProt P49286); assay: Agonist activity at MT2 receptor (unknown origin) expressed in HEK293 cells at 0.5 mM by Fluo-8 dye-based calcium assay relative to control; outline: as §1
T2 sequence (whole entry): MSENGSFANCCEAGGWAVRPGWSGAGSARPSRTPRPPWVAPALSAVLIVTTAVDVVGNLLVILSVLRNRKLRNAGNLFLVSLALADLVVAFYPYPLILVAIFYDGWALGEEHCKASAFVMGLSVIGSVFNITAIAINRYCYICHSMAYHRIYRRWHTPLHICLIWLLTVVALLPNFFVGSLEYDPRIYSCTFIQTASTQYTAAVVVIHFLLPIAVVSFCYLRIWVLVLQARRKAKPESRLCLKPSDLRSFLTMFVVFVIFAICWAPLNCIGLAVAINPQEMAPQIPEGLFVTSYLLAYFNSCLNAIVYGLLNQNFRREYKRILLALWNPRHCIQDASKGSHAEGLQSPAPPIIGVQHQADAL

[3] = molecular target: T1, Melatonin receptor type 1A; assay: Agonist activity at MT1 receptor (unknown origin) expressed in HEK293 cells by Fluo-8 dye-based calcium assay
[4] = molecular target: T3, Melatonin receptor type 1B (Homo sapiens, UniProt P49286); assay: Agonist activity at MT2 receptor (unknown origin) expressed in HEK293 cells by Fluo-8 dye-based calcium assay
T3 sequence (P49286 whole entry): T2 sequence (whole entry)

T1 sequence (P48039 whole entry): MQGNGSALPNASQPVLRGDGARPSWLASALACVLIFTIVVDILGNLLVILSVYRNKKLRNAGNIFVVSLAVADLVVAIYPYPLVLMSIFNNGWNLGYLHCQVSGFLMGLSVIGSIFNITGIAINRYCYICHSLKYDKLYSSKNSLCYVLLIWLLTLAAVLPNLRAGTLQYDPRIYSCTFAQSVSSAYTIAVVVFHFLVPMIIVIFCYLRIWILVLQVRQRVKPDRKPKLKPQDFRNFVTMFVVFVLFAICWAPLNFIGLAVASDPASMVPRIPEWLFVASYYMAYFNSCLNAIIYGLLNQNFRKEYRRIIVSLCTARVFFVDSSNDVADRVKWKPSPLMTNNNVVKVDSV

| SMILES | Activity [1] [%] | Activity [2] [%] | pEC50 [3] | pEC50 [4] |
| --- | --- | --- | --- | --- |
| CCOCc1cc(Cc2ccc(O)cc2)c(O)c(Cc2ccc(O)c(Cc3ccc(O)cc3)c2)c1 | -5.3 | 29.5 |  |  |
| Oc1ccc(COc2ccc(Cc3ccc(O)cc3)cc2)cc1 | -5.6 | 15.3 |  |  |
| Oc1ccc(Cc2cc(Oc3ccc(O)cc3)ccc2O)cc1 | 37.1 | 51.2 |  |  |
| Oc1ccc(Oc2ccc(O)cc2)cc1 | 45.9 | 67.1 |  |  |
| Oc1ccc(COCc2ccc(O)c(Cc3ccc(O)cc3)c2)cc1 | 25.1 | 59.4 |  |  |
| Oc1ccc(Cc2ccc(O)c(Cc3ccc(O)cc3)c2)cc1 | 46.5 | 134 |  |  |
| OC[C@H]1O[C@@H](Oc2ccc(Sc3ccc(O)cc3)cc2)[C@H](O)[C@@H](O)[C@@H]1O | -2.3 | -2.2 |  |  |
| CCOCc1ccc(O)c(Cc2ccc(O)cc2)c1 | 3.3 | 38.3 |  |  |
| CC(=O)OC[C@H]1O[C@@H](Oc2ccc(Sc3ccc(O)cc3)cc2)[C@H](OC(C)=O)[C@@H](OC(C)=O)[C@@H]1OC(C)=O | 0.3 | 8.5 |  |  |
| CCOCc1ccc(O)c(Cc2ccc(O)c(COCC)c2)c1 | -11.2 | 5.3 |  |  |
| CCOCc1cc(Cc2ccc(O)cc2)ccc1O | 37 | 117 |  |  |
| Oc1ccc(Cc2cc(Sc3ccc(O)cc3)ccc2O)cc1 | 31.3 | 48.4 |  |  |
| Oc1ccc(Cc2ccc(O)c(Cc3ccccc3Cc3ccccc3)c2)cc1 | -2.3 | -6.7 |  |  |
| CCOCc1ccc(O)c(Cc2ccc(O)c(Cc3ccc(O)cc3)c2)c1 | -5.7 | -10.4 |  |  |
| Oc1ccc(Cc2ccc(O)c(Cc3ccccc3)c2)cc1 | -8.6 | -6.6 |  |  |
| CN(c1ccc(O)cc1)c1ccc(O)cc1 | -9.5 | 44.7 |  |  |
| CC(=O)OC[C@H]1O[C@@H](Oc2ccc(Sc3ccc(O[C@@H]4O[C@H](COC(C)=O)[C@@H](OC(C)=O)[C@H](OC(C)=O)[C@H]4OC(C)=O)cc3)cc2)[C@H](OC(C)=O)[C@@H](OC(C)=O)[C@@H]1OC(C)=O | -0.4 | -3.6 |  |  |
| Oc1ccc(Cc2ccc(O)cc2)cc1 | 80.3 | 103 | 3.63 | 3.61 |
| Oc1ccc(Sc2ccc(O)cc2)cc1 | 44.6 | 94.1 |  |  |
